Consider one compound from ChEMBL document CHEMBL4038333, “Nonacidic Farnesoid X Receptor Modulators” (J Med Chem, 2017).

≈ marks a conversion by molar mass, not a printed value. Calls of active or inactive are those of the source. The rule behind the calls is not given here.

In series [1] the target is T1, Bile acid receptor (Homo sapiens) (UniProt Q96RI1).
T1 sequence (whole entry): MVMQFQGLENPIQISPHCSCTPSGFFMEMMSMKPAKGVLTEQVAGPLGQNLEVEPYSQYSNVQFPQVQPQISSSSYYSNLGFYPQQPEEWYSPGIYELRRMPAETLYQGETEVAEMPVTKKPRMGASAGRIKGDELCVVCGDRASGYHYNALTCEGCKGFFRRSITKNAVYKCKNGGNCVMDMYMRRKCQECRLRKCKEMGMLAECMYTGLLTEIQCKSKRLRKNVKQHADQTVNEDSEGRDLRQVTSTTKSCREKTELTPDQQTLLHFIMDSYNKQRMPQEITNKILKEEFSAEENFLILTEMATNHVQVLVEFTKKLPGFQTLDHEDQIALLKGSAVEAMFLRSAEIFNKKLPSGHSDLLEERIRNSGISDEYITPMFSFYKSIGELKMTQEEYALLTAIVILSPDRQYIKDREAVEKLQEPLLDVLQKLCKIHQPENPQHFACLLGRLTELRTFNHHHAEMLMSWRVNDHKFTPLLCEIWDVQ
In words: Modulation of FXR in human HepG2 cells assessed as induction of BSEP mRNA expression at 10 nM by qRT-PCR analysis. The format is cell-based. The method, boiled down: (§1)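 HepG2 hepatocarcinoma cells were incubated with the compound at 10 nM. FXR target-gene mRNA was quantified by qRT-PCR (n = 3), with significance at p < 0.05, 0.01 and 0.001.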

The target of series [2] is T1, Bile acid receptor (Homo sapiens). The experiment in a line: Transactivation of human FXR expressed in human HeLa cells co-expressing BSEP at 3 uM after 24 hrs by dual-glo luciferase reporter gene assay relative to GW4064. The format is cell-based. The method, boiled down: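 Full-length FXR reporter gene assay with constitutively expressed hFXR and hRXR, plus renilla luciferase for normalization and toxicity control. Maximum relative activation is expressed against the reference agonist at 3 µM, set as 100%.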

The nature of series [3]: Aqueous solubility of compound. It is filed as physicochemical. The conditions noted are these: buffer.
Series [4] concerns HepG2. In words: Cytotoxicity against human HepG2 cells up to 100 uM after 48 hrs by WST-1 assay. It is filed as cell-based. The conditions noted are these: hepg2, 48 h.
The nature of series [5]: Half life in human HepG2 cells by HPLC analysis. It is filed as ADME, cell-based.
Series [6] concerns the target G-protein coupled bile acid receptor 1 (Homo sapiens) (UniProt Q8TDU6). The experiment in a line: Agonist activity at TGR5 (unknown origin) expressed in HEK293T cells at 1 uM after 12 to 14 hrs by dual-glo luciferase reporter gene assay. The format is cell-based. The essentials:
(§2)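 Run as a selectivity screen against each listed receptor (14 nuclear receptors plus TGR5), in both agonist and antagonist modes. Test concentration was 1 µM, with n = 3.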

Series [7] addresses T2, Nuclear receptor subfamily 1 group I member 2 (Homo sapiens, UniProt O75469). The experiment in a line: Transactivation of GAL4-tagged human PXR isoform 1 ligand binding domain (138 to 434 residues) expressed in HEK293T cells at 1 uM after 12 to 14 hrs by dual-glo luciferase reporter gene assay. The settings on record: hek-293t. The format is cell-based. The essentials:
as §2

Series [8] concerns the target Vitamin D3 receptor (Homo sapiens) (UniProt P11473). The experiment in a line: Transactivation of GAL4-tagged human VDR isoform 1 ligand binding domain (119 to 427 residues) expressed in HEK293T cells at 1 uM after 12 to 14 hrs by dual-glo luciferase reporter gene assay. It is filed as cell-based. The settings on record: HEK-293T. The method, boiled down: as §2
Series [9] has as its target Retinoic acid receptor gamma (Homo sapiens) (UniProt P13631). In words: Transactivation of GAL4-tagged human RARgamma isoform 1 ligand binding domain (179 to 454 residues) expressed in HEK293T cells at 1 uM after 12 to 14 hrs by dual-glo luciferase reporter gene assay. The format is cell-based. The conditions noted are these: HEK-293T. The method, boiled down: as §2

The target of series [10] is Retinoic acid receptor beta (Homo sapiens) (UniProt P10826). The experiment in a line: Transactivation of GAL4-tagged human RARbeta1 ligand binding domain (177 to 455 residues) expressed in HEK293T cells at 1 uM after 12 to 14 hrs by dual-glo luciferase reporter gene assay. It is filed as cell-based. The settings on record: HEK-293T. The method, boiled down: as §2
The target in series [11] is Retinoic acid receptor RXR-gamma (Homo sapiens) (UniProt P48443). The experiment in a line: Transactivation of GAL4-tagged human RXRgamma ligand binding domain (229 to 463 residues) expressed in HEK293T cells at 1 uM after 12 to 14 hrs by dual-glo luciferase reporter gene assay. The settings on record: HEK-293T. It is filed as cell-based. The essentials: as §2
Series [12] has as its target Oxysterols receptor LXR-beta (Homo sapiens) (UniProt P55055). In words: Transactivation of GAL4-tagged human LXRbeta ligand binding domain expressed in HEK293T cells at 1 uM after 12 to 14 hrs by dual-glo luciferase reporter gene assay. The format is cell-based. The conditions noted are these: HEK-293T. The method, boiled down:
as §2

For series [13], the target named is Peroxisome proliferator-activated receptor delta (Homo sapiens) (UniProt Q03181). In words: Transactivation of GAL4-tagged human PPARdelta ligand binding domain expressed in HEK293T cells at 1 uM after 12 to 14 hrs by dual-glo luciferase reporter gene assay. The settings on record: HEK-293T. It is filed as cell-based. The essentials: as §2
Series [14] has as its target Peroxisome proliferator-activated receptor gamma (Homo sapiens) (UniProt P37231). The experiment in a line: Transactivation of GAL4-tagged human PPARgamma ligand binding domain expressed in HEK293T cells at 1 uM after 12 to 14 hrs by dual-glo luciferase reporter gene assay. The conditions noted are these: HEK-293T. It is filed as cell-based. The method, boiled down: as §2

Series [15] concerns the target T2, Nuclear receptor subfamily 1 group I member 2. The experiment in a line: Antagonist activity at GAL4-tagged human PXR isoform 1 ligand binding domain (138 to 434 residues) expressed in HEK293T cells at 1 uM after 12 to 14 hrs by dual-glo luciferase reporter gene assay. The settings on record: hek-293t. The format is cell-based. The method, boiled down: as §2

Series [16] has as its target Vitamin D3 receptor (Homo sapiens) (UniProt P11473). The experiment in a line: Antagonist activity at GAL4-tagged human VDR isoform 1 ligand binding domain (119 to 427 residues) expressed in HEK293T cells at 1 uM after 12 to 14 hrs by dual-glo luciferase reporter gene assay. It is filed as cell-based. The conditions noted are these: HEK-293T. The essentials: as §2

Series [17] has as its target Retinoic acid receptor alpha (Homo sapiens) (UniProt P10276). In words: Antagonist activity at GAL4-tagged human RARalpha1 ligand binding domain (177 to 462 residues) expressed in HEK293T cells at 1 uM after 12 to 14 hrs by dual-glo luciferase reporter gene assay. It is filed as cell-based. The conditions noted are these: HEK-293T. The method, boiled down: as §2
The target of series [18] is Retinoic acid receptor RXR-gamma (Homo sapiens) (UniProt P48443). The experiment in a line: Antagonist activity at GAL4-tagged human RXRgamma ligand binding domain (229 to 463 residues) expressed in HEK293T cells at 1 uM after 12 to 14 hrs by dual-glo luciferase reporter gene assay. The format is cell-based. The settings on record: HEK-293T. The essentials:
as §2

The target in series [19] is Oxysterols receptor LXR-alpha (Homo sapiens) (UniProt Q13133). The experiment in a line: Antagonist activity at GAL4-tagged human LXRalpha ligand binding domain expressed in HEK293T cells at 1 uM after 12 to 14 hrs by dual-glo luciferase reporter gene assay. It is filed as cell-based. The conditions noted are these: HEK-293T. The essentials: as §2
Series [20] has as its system HeLa. The experiment in a line: Selectivity ratio for human FXR expressed in human HeLa cells co-expressing BSEP over TGR5 (unknown origin) expressed in HEK293T cells. It is filed as cell-based.
The test system of series [21] is HeLa. In words: Selectivity ratio for human FXR expressed in human HeLa cells co-expressing BSEP over GAL4-tagged human RARgamma isoform 1 ligand binding domain (179 to 454 residues) expressed in HEK293T cells. It is filed as cell-based.
The subject of series [22] is HeLa. The experiment in a line: Selectivity ratio for human FXR expressed in human HeLa cells co-expressing BSEP over GAL4-tagged human RARbeta1 ligand binding domain (177 to 455 residues) expressed in HEK293T cells. It is filed as cell-based.
Series [23] concerns the target T1, Bile acid receptor (Homo sapiens). The experiment in a line: Modulation of FXR in human HepG2 cells assessed as induction of SHP mRNA expression at 10 nM by qRT-PCR analysis. It is filed as cell-based. The method, boiled down: as §1
Series [24] has the same target. In words: Modulation of FXR in human HepG2 cells assessed as suppression of CYP7A1 mRNA expression at 10 nM by qRT-PCR analysis. The format is cell-based. The essentials: as §1

Retinoic acid receptor RXR-gamma (Homo sapiens), sequence (P48443 whole entry, the tested form may be a part): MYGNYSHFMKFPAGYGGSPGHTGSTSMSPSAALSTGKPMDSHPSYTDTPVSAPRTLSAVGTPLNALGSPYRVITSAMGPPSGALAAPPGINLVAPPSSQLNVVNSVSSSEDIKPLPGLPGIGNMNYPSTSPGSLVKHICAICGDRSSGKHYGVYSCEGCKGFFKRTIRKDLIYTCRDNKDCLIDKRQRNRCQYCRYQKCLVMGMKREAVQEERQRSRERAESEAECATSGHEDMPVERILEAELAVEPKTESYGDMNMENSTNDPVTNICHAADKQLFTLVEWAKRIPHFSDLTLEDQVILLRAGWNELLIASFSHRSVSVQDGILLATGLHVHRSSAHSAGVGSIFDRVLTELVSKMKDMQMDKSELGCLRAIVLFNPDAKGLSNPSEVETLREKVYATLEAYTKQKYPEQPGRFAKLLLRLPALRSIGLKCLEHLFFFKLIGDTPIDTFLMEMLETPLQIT
Vitamin D3 receptor (Homo sapiens), sequence (P11473 whole entry, the tested form may be a part, canonical isoform): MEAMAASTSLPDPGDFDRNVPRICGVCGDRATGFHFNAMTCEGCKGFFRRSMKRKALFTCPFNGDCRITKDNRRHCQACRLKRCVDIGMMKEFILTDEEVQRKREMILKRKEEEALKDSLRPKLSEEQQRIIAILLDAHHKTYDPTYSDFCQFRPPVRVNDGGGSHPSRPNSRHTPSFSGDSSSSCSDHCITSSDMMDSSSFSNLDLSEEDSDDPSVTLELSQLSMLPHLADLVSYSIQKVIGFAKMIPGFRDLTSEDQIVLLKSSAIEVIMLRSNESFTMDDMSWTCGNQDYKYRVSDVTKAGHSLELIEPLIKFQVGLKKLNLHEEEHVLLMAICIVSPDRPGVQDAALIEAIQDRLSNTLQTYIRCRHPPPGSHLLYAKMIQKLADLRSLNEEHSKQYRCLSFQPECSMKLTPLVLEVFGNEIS
T2 sequence (O75469 whole entry, the tested form may be a part, canonical isoform): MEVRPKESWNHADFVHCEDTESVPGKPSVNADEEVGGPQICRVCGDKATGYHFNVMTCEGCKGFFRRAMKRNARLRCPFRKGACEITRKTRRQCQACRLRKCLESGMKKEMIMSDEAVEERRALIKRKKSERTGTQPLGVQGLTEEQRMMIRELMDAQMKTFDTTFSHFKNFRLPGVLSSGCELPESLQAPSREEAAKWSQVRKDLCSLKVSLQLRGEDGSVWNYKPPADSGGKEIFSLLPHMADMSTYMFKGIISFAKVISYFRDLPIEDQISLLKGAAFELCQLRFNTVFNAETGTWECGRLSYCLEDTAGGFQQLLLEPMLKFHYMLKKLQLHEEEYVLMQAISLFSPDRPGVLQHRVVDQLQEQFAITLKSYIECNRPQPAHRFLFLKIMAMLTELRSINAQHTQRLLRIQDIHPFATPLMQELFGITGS
Retinoic acid receptor alpha (Homo sapiens), sequence (P10276 whole entry, the tested form may be a part): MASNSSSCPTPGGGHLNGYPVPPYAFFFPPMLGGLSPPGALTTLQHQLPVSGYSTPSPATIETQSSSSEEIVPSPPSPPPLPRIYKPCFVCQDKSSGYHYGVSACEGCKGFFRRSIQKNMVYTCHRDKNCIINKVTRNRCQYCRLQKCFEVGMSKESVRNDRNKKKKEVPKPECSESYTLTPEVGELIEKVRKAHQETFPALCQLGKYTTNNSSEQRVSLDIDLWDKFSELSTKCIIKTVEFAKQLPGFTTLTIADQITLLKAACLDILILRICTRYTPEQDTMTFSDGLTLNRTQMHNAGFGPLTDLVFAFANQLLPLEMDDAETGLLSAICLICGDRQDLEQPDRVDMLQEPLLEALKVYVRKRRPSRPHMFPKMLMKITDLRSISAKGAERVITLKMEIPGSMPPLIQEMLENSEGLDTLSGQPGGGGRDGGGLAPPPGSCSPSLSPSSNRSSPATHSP
Retinoic acid receptor gamma (Homo sapiens), sequence (P13631 whole entry, the tested form may be a part, canonical isoform): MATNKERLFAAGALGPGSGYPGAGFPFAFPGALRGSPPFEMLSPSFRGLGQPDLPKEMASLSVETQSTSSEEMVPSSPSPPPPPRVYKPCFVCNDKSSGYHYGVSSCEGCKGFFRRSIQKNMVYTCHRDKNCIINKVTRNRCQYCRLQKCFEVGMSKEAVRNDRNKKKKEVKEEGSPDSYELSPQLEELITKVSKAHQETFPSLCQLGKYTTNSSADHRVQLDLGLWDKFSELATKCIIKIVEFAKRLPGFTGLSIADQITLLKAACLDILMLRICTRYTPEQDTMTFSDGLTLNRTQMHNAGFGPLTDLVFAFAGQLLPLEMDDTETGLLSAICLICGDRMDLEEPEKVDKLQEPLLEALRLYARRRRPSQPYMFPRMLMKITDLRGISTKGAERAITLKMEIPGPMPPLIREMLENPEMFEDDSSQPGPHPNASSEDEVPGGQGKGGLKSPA
Retinoic acid receptor beta (Homo sapiens), sequence (P10826 whole entry, the tested form may be a part): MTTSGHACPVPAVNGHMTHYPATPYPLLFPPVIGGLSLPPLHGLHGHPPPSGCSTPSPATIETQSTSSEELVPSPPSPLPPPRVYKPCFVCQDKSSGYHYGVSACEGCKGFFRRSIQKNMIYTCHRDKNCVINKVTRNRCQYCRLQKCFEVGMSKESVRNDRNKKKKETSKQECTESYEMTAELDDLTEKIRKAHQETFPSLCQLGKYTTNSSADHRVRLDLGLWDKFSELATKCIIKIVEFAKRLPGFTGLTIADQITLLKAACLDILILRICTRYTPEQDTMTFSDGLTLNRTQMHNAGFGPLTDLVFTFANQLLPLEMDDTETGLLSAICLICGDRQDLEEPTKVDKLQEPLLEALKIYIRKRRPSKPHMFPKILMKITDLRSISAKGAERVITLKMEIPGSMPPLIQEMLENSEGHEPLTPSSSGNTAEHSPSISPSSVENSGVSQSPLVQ
G-protein coupled bile acid receptor 1 (Homo sapiens), sequence (Q8TDU6 whole entry): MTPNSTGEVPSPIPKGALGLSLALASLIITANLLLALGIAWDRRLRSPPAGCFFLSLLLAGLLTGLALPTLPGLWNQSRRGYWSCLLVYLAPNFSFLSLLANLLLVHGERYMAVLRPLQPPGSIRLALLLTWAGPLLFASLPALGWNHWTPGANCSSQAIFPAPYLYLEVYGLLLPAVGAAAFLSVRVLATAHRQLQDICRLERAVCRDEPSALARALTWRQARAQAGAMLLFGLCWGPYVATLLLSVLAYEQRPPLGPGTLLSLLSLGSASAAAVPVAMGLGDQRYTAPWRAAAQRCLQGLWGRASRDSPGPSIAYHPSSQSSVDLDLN
Peroxisome proliferator-activated receptor gamma (Homo sapiens), sequence (P37231 whole entry, the tested form may be a part): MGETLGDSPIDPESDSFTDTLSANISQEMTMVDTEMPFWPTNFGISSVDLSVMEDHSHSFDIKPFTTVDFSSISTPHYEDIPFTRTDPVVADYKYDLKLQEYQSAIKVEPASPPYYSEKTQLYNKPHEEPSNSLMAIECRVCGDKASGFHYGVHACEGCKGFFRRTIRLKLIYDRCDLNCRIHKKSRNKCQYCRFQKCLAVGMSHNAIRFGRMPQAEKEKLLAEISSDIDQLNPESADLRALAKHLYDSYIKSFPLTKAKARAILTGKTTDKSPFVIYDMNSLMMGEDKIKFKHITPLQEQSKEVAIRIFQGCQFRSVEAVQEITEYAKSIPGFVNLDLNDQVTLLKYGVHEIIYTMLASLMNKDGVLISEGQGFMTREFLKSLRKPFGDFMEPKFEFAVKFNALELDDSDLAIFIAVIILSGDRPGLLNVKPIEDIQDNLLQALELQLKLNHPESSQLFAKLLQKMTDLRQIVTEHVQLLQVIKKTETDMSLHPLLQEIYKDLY
Peroxisome proliferator-activated receptor delta (Homo sapiens), sequence (Q03181 whole entry, the tested form may be a part): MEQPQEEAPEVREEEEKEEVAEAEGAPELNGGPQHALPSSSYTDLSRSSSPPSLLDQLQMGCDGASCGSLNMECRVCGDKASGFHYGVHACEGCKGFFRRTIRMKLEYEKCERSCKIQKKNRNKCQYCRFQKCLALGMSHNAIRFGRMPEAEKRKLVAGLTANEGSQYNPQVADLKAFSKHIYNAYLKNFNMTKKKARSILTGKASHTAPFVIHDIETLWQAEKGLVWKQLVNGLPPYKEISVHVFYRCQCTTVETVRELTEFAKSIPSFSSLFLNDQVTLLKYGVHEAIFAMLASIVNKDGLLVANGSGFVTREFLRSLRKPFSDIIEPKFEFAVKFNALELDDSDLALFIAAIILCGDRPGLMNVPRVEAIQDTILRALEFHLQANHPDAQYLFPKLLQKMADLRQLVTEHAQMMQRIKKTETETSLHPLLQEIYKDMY
Oxysterols receptor LXR-alpha (Homo sapiens), sequence (Q13133 whole entry, the tested form may be a part): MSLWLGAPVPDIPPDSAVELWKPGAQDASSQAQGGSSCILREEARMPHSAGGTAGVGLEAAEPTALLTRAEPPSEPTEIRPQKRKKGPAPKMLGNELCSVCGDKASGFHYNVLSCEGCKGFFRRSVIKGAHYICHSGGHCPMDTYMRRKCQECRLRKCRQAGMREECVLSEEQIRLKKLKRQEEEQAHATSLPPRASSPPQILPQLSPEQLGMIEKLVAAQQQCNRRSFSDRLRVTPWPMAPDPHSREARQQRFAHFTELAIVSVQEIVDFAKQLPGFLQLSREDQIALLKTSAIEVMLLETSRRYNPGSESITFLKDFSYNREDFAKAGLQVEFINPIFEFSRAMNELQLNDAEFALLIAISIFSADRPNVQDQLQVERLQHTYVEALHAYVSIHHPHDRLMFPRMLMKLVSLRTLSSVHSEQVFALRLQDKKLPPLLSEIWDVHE
Oxysterols receptor LXR-beta (Homo sapiens), sequence (P55055 whole entry, the tested form may be a part): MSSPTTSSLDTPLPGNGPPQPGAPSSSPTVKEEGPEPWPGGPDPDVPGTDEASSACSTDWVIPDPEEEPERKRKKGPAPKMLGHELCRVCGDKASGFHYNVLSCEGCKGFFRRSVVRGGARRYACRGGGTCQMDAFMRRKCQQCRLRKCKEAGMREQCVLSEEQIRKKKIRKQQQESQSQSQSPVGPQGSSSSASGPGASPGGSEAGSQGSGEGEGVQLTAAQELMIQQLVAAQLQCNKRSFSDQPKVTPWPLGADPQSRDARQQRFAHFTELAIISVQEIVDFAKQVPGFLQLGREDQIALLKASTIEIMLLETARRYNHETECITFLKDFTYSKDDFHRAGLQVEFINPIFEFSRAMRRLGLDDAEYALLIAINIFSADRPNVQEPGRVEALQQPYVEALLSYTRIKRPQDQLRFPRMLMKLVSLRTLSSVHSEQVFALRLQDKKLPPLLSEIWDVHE

Take `COc1ccc(CNc2c(-c3cc(Cl)ccn3)nc3ccc(Cl)cn23)cc1`: the outcome in [1], in series [23] and in series [24] was Active. This compound also showed a max activation in series [2] of 23%. This compound also displayed a solubility in [3] of 0.0637 µg/mL (≈ 0.16 µM). The Activity entry in series [4] was “Non-Toxic”; in series [7], “Not Active”. Moreover, the half-life in [5] is 1.5 to 2 h. For the same compound, the outcome in series [6], in series [8], in series [9], in series [10], in [11] and in [12] was inactive. Moreover, the outcome in [13] and in series [14] was inactive. Besides, in series [15], the “inhibition (INH)” value was “Not Active”. Moreover, the inhibition entry in [16], in [17], in series [18] and in [19] was “inactive” in each case. The Selectivity ratio in series [20], in [21] and in [22] was 3000 in each case.
